Source: ChEMBL document CHEMBL5724801, “EUbOPEN Chemogenomics Library - Multiplex” (2024)
Where “and” joins values, the source holds several entries; their conditions need not be identical. Equal entries are not always repeated.

Columns and labels:
Fibroblast = test: Multiplex assay against human fibroblast; format: toxicity, cell-based
Summary of the method: (§1)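 On a CQ1 microscope at 37°C and 5% CO2, live cells were imaged after compound addition. They had been stained at seeding with Hoechst33342, BioTracker Green Microtubule Cytoskeleton Dye, MitoTracker Red and Annexin V Alexa Fluor 680. CellPathfinder machine-learning gating assigned cells to Hoechst high-intensity objects or normal cells, normal cells to healthy, pyknosed or fragmented nuclei, and pyknosed cells to mitotic or apoptotic. Tubulin, mitochondrial-mass and membrane-permeability phenotypes are per cents of healthy-nucleus cells.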

HEK-293T = test: Multiplex assay against HEK293T; format: toxicity, cell-based; conditions: human; summary of the method: as §1
[1] = 12 h, 1 µM, compound concentration 1 uM
[2] = 12 h, 10 µM, compound concentration 10 uM
[3] = 24 h, 1 µM, compound concentration 1 uM
[4] = 24 h, 10 µM, compound concentration 10 uM
[5] = 48 h, 1 µM, compound concentration 1 uM
[6] = 48 h, 10 µM, compound concentration 10 uM

CC[C@@H](C)Nc1nc(C)nc2c(-c3ccc(OC)nc3C)c(C)nn12 [PEXACERFONT]
Population Apoptotic (%) (Fibroblast; [1]): 40% and 25% | Population Fragmented Nuclei (%) (Fibroblast; [1]): 12% and 32% | Population Healthy Nuclei (%) (Fibroblast; [1]): 66% and 44% | Population Hoechst High Intensity Objects (%) (Fibroblast; [1]): 1% and 2% | Population Mitochondria Different-Phenotype (%) (Fibroblast; [1]): 4% | Population Mitotic Cells (%) (Fibroblast; [1]): 60% and 75% | Population Normal (%) (Fibroblast; [1]): 98% and 97% | Population Pyknosed Nuclei (%) (Fibroblast; [1]): 20% and 24% | Population Tubulin-Different-Phenotype (%) (Fibroblast; [1]): 35% and 65% | Total Cell Count (Fibroblast; [1]): 147 and 103 | Population Apoptotic (%) (Fibroblast; [2]): 43% and 38% | Population Fragmented Nuclei (%) (Fibroblast; [2]): 15% and 21% | Population Healthy Nuclei (%) (Fibroblast; [2]): 55% and 40% | Population Hoechst High Intensity Objects (%) (Fibroblast; [2]): 2% and 8% | Population Membrane Permeable-Phenotype (%) (Fibroblast; [2]): 0% and 7% | Population Mitochondria Different-Phenotype (%) (Fibroblast; [2]): 19% and 9% | Population Mitotic Cells (%) (Fibroblast; [2]): 56% and 61% | Population Normal (%) (Fibroblast; [2]): 97% and 91% | Population Pyknosed Nuclei (%) (Fibroblast; [2]): 29% and 38% | Population Tubulin-Different-Phenotype (%) (Fibroblast; [2]): 62% and 68% | Total Cell Count (Fibroblast; [2]): 143 and 147 | Population Apoptotic (%) (Fibroblast; [3]): 52% and 47% | Population Fragmented Nuclei (%) (Fibroblast; [3]): 16% and 35% | Population Healthy Nuclei (%) (Fibroblast; [3]): 70% and 42% | Population Hoechst High Intensity Objects (%) (Fibroblast; [3]): 1% and 3% | Population Membrane Permeable-Phenotype (%) (Fibroblast; [3]): 0% and 20% | Population Mitochondria Different-Phenotype (%) (Fibroblast; [3]): 3% and 2% | Population Mitotic Cells (%) (Fibroblast; [3]): 47% and 52% | Population Normal (%) (Fibroblast; [3]): 98% and 96% | Population Pyknosed Nuclei (%) (Fibroblast; [3]): 13% and 22% | Population Tubulin-Different-Phenotype (%) (Fibroblast; [3]): 38% and 61% | Total Cell Count (Fibroblast; [3]): 157 and 108 | Population Apoptotic (%) (Fibroblast; [4]): 37% and 38% | Population Fragmented Nuclei (%) (Fibroblast; [4]): 16% and 18% | Population Healthy Nuclei (%) (Fibroblast; [4]): 56% and 47% | Population Hoechst High Intensity Objects (%) (Fibroblast; [4]): 1% and 7% | Population Mitochondria Different-Phenotype (%) (Fibroblast; [4]): 10% and 6% | Population Mitotic Cells (%) (Fibroblast; [4]): 62% and 61% | Population Normal (%) (Fibroblast; [4]): 98% and 92% | Population Pyknosed Nuclei (%) (Fibroblast; [4]): 27% and 33% | Population Tubulin-Different-Phenotype (%) (Fibroblast; [4]): 68% and 76% | Total Cell Count (Fibroblast; [4]): 139 and 143 | Population Apoptotic (%) (Fibroblast; [5]): 54% and 25% | Population Fragmented Nuclei (%) (Fibroblast; [5]): 15% and 40% | Population Healthy Nuclei (%) (Fibroblast; [5]): 69% and 45% | Population Hoechst High Intensity Objects (%) (Fibroblast; [5]): 8% and 1% | Population Mitochondria Different-Phenotype (%) (Fibroblast; [5]): 0% and 4% | Population Mitotic Cells (%) (Fibroblast; [5]): 45% and 75% | Population Normal (%) (Fibroblast; [5]): 91% and 98% | Population Pyknosed Nuclei (%) (Fibroblast; [5]): 15% and 14% | Population Tubulin-Different-Phenotype (%) (Fibroblast; [5]): 30% and 52% | Total Cell Count (Fibroblast; [5]): 160 and 113 | Population Apoptotic (%) (Fibroblast; [6]): 87% and 52% | Population Fragmented Nuclei (%) (Fibroblast; [6]): 23% and 32% | Population Healthy Nuclei (%) (Fibroblast; [6]): 53% and 50% | Population Hoechst High Intensity Objects (%) (Fibroblast; [6]): 3% and 4% | Population Membrane Permeable-Phenotype (%) (Fibroblast; [6]): 0% and 12% | Population Mitochondria Different-Phenotype (%) (Fibroblast; [6]): 14% and 9% | Population Normal (%) (Fibroblast; [6]): 96% and 95% | Population Pyknosed Nuclei (%) (Fibroblast; [6]): 22% and 16% | Population Tubulin-Different-Phenotype (%) (Fibroblast; [6]): 62% and 76% | Total Cell Count (Fibroblast; [6]): 144 and 134 | Population Apoptotic (%) (HEK-293T; [1]): 33% and 47% | Population Fragmented Nuclei (%) (HEK-293T; [1]): 7% and 5% | Population Healthy Nuclei (%) (HEK-293T; [1]): 79% and 82% | Population Hoechst High Intensity Objects (%) (HEK-293T; [1]): 6% and 8% | Population Membrane Permeable-Phenotype (%) (HEK-293T; [1]): 0% | Population Mitochondria Different-Phenotype (%) (HEK-293T; [1]): 45% and 61% | Population Mitotic Cells (%) (HEK-293T; [1]): 66% and 52% | Population Normal (%) (HEK-293T; [1]): 93% and 91% | Population Pyknosed Nuclei (%) (HEK-293T; [1]): 13% and 11% | Population Tubulin-Different-Phenotype (%) (HEK-293T; [1]): 34% and 31% | Total Cell Count (HEK-293T; [1]): 399 and 314 | Population Apoptotic (%) (HEK-293T; [2]): 38% and 41% | Population Fragmented Nuclei (%) (HEK-293T; [2]): 6% and 9% | Population Healthy Nuclei (%) (HEK-293T; [2]): 75% and 74% | Population Hoechst High Intensity Objects (%) (HEK-293T; [2]): 8% and 11% | Population Membrane Permeable-Phenotype (%) (HEK-293T; [2]): 0% and 1% | Population Mitochondria Different-Phenotype (%) (HEK-293T; [2]): 59% and 75% | Population Mitotic Cells (%) (HEK-293T; [2]): 61% and 58% | Population Normal (%) (HEK-293T; [2]): 91% and 88% | Population Pyknosed Nuclei (%) (HEK-293T; [2]): 17% and 16% | Population Tubulin-Different-Phenotype (%) (HEK-293T; [2]): 54% and 55% | Total Cell Count (HEK-293T; [2]): 451 and 321 | Population Apoptotic (%) (HEK-293T; [3]): 24% and 45% | Population Fragmented Nuclei (%) (HEK-293T; [3]): 8% and 13% | Population Healthy Nuclei (%) (HEK-293T; [3]): 79% and 76% | Population Hoechst High Intensity Objects (%) (HEK-293T; [3]): 3% and 7% | Population Membrane Permeable-Phenotype (%) (HEK-293T; [3]): 0% | Population Mitochondria Different-Phenotype (%) (HEK-293T; [3]): 26% and 34% | Population Mitotic Cells (%) (HEK-293T; [3]): 75% and 54% | Population Normal (%) (HEK-293T; [3]): 96% and 92% | Population Pyknosed Nuclei (%) (HEK-293T; [3]): 11% and 9% | Population Tubulin-Different-Phenotype (%) (HEK-293T; [3]): 21% and 15% | Total Cell Count (HEK-293T; [3]): 508 and 387 | Population Apoptotic (%) (HEK-293T; [4]): 37% and 33% | Population Fragmented Nuclei (%) (HEK-293T; [4]): 6% and 7%
